Laboratory results published in ChEMBL document CHEMBL1146574, “A novel 5-HT receptor ligand and related cytotoxic compounds from an acid mine waste extremophile” (J Nat Prod, 2003).

What was measured:
Artemia = test: Toxicity against brine shrimp; assay type: organism-based; conditions: in vivo
[1] = molecular target: 5-hydroxytryptamine receptor 2A (Rattus norvegicus) (UniProt P14842); test: Displacement of [3H]ketanserin from rat 5HT2A receptor expressed in mouse NIH3T3 cells assessed as bound radiolabeled ligand remaining by liquid scintillation relative to control; assay type: cell-based
Chain of 5-hydroxytryptamine receptor 2A (Rattus norvegicus) (P14842 whole entry): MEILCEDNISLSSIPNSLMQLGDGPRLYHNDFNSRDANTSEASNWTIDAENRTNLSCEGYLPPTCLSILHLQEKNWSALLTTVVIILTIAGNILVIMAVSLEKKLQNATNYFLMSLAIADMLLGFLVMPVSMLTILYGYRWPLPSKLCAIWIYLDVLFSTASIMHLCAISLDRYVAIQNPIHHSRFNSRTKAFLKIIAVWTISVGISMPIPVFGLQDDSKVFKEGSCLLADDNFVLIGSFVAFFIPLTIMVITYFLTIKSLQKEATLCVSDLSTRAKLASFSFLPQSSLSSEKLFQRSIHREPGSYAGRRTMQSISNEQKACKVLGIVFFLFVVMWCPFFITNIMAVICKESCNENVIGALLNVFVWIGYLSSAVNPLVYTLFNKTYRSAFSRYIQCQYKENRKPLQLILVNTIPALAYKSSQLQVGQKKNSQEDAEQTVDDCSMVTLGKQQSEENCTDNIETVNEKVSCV
In short: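 Crude membranes from confluent NIH 3T3 cells stably expressing rat 5-HT2A receptor (DMEM, 10% calf serum, geneticin), prepared freshly in 50 mM Tris, 4 mM CaCl2, 10 µM pargyline, pH 7.4. Tritiated ligand 0.5 nM final; nonspecific binding with 10 µM 5-HT; test compounds at 100 µM. Triplicate 1 mL reactions, 30 min at 30 °C. Glass-fiber filtration, scintillation counting, reported as percent of control binding.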

| SMILES | Activity (Artemia) | Activity [1] |
| --- | --- | --- |
| CC(C)=CCOc1ccc(CCO)cc1 [ETROGOL] | Toxic | 85% |
| CC(=O)NC(Cc1ccc(OCC=C(C)C)cc1)C(=O)O (stereo not given) | Toxic | 85% |
| COC(=O)C(Cc1ccc(OCC=C(C)C)cc1)NC(C)=O (stereo not given) | – | 85% |
| C[C@H]1CC[C@H]2[C@H]1C[C@]1([C@@H](C)CO)CC[C@]2(C)O1 | Non-toxic | – |
| C[C@H]1CC[C@H]2[C@H]1C[C@H](C(C)(C)O)CC[C@@]2(C)O | Non-toxic | – |
| CC(=O)OCCc1ccc(OCC=C(C)C)cc1 [ETROGOL ACETATE] | Toxic | 11% |
| C=C(C)[C@@H]1CC[C@@](C)(O)[C@H]2CC[C@H](C)[C@@H]2C1 | Non-toxic | – |
